Source: PubChem (several laboratories)
Mcl1 Bid PPI = Mcl-1/Bid binding inhibitors, primary screen, biochemical, TR-FRET, 1536-well | Induced myeloid leukemia cell differentiation protein Mcl-1 (Homo sapiens), Q07820 | TR-FRET Mcl-1/Bid-Dy647 peptide binding | inhibition, % at 21.7 µM | 220,000 compounds, 0.97% hits | AID 1021, 2008;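 active means compounds that cut the binding signal by more than half at the single screening dose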;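 further: His-tagged Mcl-1 with europium anti-His antibody binding Bid BH3 peptide; 0% = Mcl-1 plus peptide wells and 100% = peptide-only wells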
Target sequence (Q07820 whole entry, looked up): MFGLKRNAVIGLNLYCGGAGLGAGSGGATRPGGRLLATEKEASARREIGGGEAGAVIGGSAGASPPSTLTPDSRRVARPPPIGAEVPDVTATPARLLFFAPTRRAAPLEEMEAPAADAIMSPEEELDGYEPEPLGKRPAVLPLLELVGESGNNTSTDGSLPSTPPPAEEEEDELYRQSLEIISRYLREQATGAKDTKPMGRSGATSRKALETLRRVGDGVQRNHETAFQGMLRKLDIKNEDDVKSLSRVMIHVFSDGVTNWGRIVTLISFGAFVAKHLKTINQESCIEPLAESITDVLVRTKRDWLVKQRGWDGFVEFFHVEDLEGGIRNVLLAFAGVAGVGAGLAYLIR
Biofilm kill mix = clotrimazole potentiators killing C. albicans biofilm, primary screen, 4-compound mixtures | C. albicans biofilm persisters + clotrimazole, fluorescence viability; primary screen in compound mixtures of four per well | inhibition, % at 7.6 µM | 120,000 compounds, 0.02% hits | AID 1242, 2008;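 active means inhibition above 30.3% in the primary screen of four-compound pools, then above 30% when the compound was retested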;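 further: compounds exposed to preformed 24 h biofilms for 48 h; 0% = untreated biofilm control and 100% = clotrimazole plus chlorhexidine kill blank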
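Test system: C. albicans biofilms. Buffer or medium: RPMI/MOPS medium, pH 7.0. Timing: 48 h compound exposure at 37 °C. Technique: Alamar Blue fluorescence. Evaluation: percent inhibition of biofilm viability.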
14-3-3 Bad PPI = inhibitors of 14-3-3 zeta/Bad binding, primary screen, biochemical, TR-FRET, bovine 14-3-3 zeta; 14-3-3 protein zeta/delta (Bos taurus), P63103; TR-FRET 14-3-3zeta/Dy647-pBad peptide displacement, 1 h; inhibition, % at 21.7 µM; 220,000 compounds, 0.71% hits; AID 781, 2007;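 active means inhibition above about 70%, limit read from the data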;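 further: 0% = full 14-3-3 plus peptide FRET controls and 100% = background without 14-3-3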
Target sequence (P63103 whole entry, looked up): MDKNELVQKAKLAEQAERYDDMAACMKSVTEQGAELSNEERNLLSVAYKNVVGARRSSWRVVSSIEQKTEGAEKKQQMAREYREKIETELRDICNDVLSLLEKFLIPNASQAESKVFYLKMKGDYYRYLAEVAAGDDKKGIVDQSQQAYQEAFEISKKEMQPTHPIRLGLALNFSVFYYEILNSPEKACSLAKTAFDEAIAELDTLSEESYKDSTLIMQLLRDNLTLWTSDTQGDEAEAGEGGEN
Hck-Nef inh = inhibitors of Nef-activated human Hck kinase, primary screen, biochemical, Z-Lyte FRET, 384-well, Hck-YEEI; Tyrosine-protein kinase HCK (Homo sapiens), P08631; Recombinant Hck-YEEI plus Nef, Z-Lyte FRET kinase assay; inhibition, % at 20 µM; 220,000 compounds, 0.68% hits; AID 463187, 2010;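 active means Hck-Nef kinase inhibition above about 50%, limit read from the data; inactive means inhibition below that limit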;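 further: 0% = DMSO with Hck plus Nef and 100% = Hck alone without Nef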
Mcl1 Noxa PPI = Mcl-1/Noxa binding inhibitors, primary screen, biochemical, TR-FRET, 1536-well; Induced myeloid leukemia cell differentiation protein Mcl-1 (Homo sapiens), Q07820; TR-FRET Mcl-1/Noxa peptide binding, 2 h; inhibition, % at 21.7 µM; 220,000 compounds, 1.5% hits; AID 1022, 2008;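 active means compounds that cut the protein-peptide binding signal by more than 50% relative to plate controls in a single-dose test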;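 further: His-tagged Mcl-1 with rhodamine Noxa BH3 peptide and terbium anti-His antibody; 0% = Mcl-1 plus Noxa peptide wells and 100% = peptide-only wells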
Bim-Mcl-1 = inhibitors of Bim peptide binding to Mcl-1, primary screen, biochemical, bead-based flow cytometry, multiplex; Induced myeloid leukemia cell differentiation protein Mcl-1 (Homo sapiens), Q07820; Bim peptide-Mcl-1 binding; inhibition, % at 10 µM; 190,000 compounds, 0.1% hits; AID 1009, 2008; in the data active means inhibition above about 40%;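 further: 0% = no compound tracer wells and 100% = peptide blocker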
* = called active by the depositor; / = no result shown; [ ] = remark or other dose. A selection: hits, their analogues and other compounds. The true share with any hit is near 3.2%.

SMILES	Mcl1 Bid PPI	Biofilm kill mix	14-3-3 Bad PPI	Hck-Nef inh	Mcl1 Noxa PPI	Bim-Mcl-1
COc1ccc(/C=C/C(=O)Nc2cc(S(=O)(=O)N3CCOCC3)ccc2C)cc1OC	-33	1	-17	2	8	0
COCCCNC(=O)c1ccc(CS(=O)(=O)Cc2cccc(C)c2)o1	-1	/	-6	0	11	0
COc1cccc(NS(=O)(=O)c2ccc3[nH]cc(C(=O)N(C)Cc4ccco4)c(=O)c3c2)c1	58*	/	44	2	10	0
Cc1ccccc1CNC(=O)Nc1cccs1	-24	/	-24	1	52*	0
O=c1oc2c(CN3CCOCC3)c(O)c(Cl)cc2c2c1CCC2	-14	/	-1	158*	1	-2
CCCN(CCC)CCNC(=O)C1CC(=O)N(c2ccc(OC)cc2)C1c1ccc(OC)cc1 (stereo not drawn)	60*	/	-1	-1	10	0
Nc1csnc1C(=O)O	-22	/	78*	1	20	-1
COc1ccc(NC(=O)c2oc3ccccc3c2NC(=O)C2CC2)cc1	-7	/	-2	2	10	1
O=C1OCCN1C(=O)[C@H]1[C@H](c2ccc(F)cc2)C(c2ccc(F)cc2)=NN1c1ccc(Br)cc1	-6	17	2	3	-98	-2
CCNc1ccc(S(=O)(=O)NCCN(C)C)cc1[N+](=O)[O-]	-26	13	-13	-5	-4	-1
CCOC(=O)c1ccc(Cl)c(S(=O)(=O)N2CCCC2)c1	-13	13	-3	10	7	0
COc1cc2[nH]c3c(N4CCN(c5ccccn5)CC4)ncnc3c2cc1OC	-16	/	-7	3	64*	4
CC(C)c1ccc(OCC(=O)NC2=NCCS2)cc1	-17	17	-1	8	8	0
O=C(C1CCCN(Cc2ccccc2)C1)N1CCc2ccccc2C1 (stereo not drawn)	43	/	78*	1	19	-2
CCc1ccc(NC(=O)C2CCCN2S(=O)(=O)c2ccc3c(c2)n(C)c(=O)c(=O)n3C)cc1 (stereo not drawn)	-20	18	2	-7	-17	/
COCCNC(=O)C(c1ccc(C)o1)N(Cc1ccco1)C(=O)c1snc(C(N)=O)c1N (stereo not drawn)	-29	13	-11	15	-6	-2
O=C(c1cccs1)N1CCN(Cc2cccnc2)CC1	43	9	76*	/	30	-2
Cc1ccc(S(=O)(=O)N(C)CC(O)Cn2c3ccccc3c3ccccc32)cc1 (stereo not drawn)	72*	/	8	-2	7	0
CN(C)c1ccc(C2Nc3ccccc3C(=O)N2CCCN2CCOCC2)cc1 (stereo not drawn)	-37	12	-4	-1	-19	/
Nc1nonc1N/N=C/c1c(O)ccc2ccccc12	-21	12	-8	17	51*	1
CC(=O)SC(C[N+](=O)[O-])c1cn(C(C)=O)c2ccccc12 (stereo not drawn)	15	/	-12	4	59*	-6
N#CCSc1nc2cc(C(=O)N3CCC(C(N)=O)CC3)ccc2c2nc3ccccc3n12	2	/	18	3	51*	0
CC(C)n1c(=N)c(C(=O)NCCc2ccccc2)cc2c(=O)n3ccccc3nc21	-17	/	9	138*	9	0
COc1c(C)cc(Br)cc1C(=O)Nc1ccc(C)cc1[N+](=O)[O-]	9	18	-3	1	3	8
CCOc1ccc(/C=C2\SC(=S)N(C(C(=O)O)c3ccccc3)C2=O)cc1OC (stereo not drawn)	10	24	6	28	22	/
SMILES	Mcl1 Bid PPI	Biofilm kill mix	14-3-3 Bad PPI	Hck-Nef inh	Mcl1 Noxa PPI	Bim-Mcl-1
COC(=O)C(C)(C)ONC(=O)Nc1ccccc1[N+](=O)[O-]	-20	-2	3	-10	-8	0
O=[N+]([O-])c1ccc(S(=O)(=O)N2CCN(Cc3c[nH]c4ccccc34)CC2)cc1	26	/	79*	2	11	0
N#C/C(=C\c1coc2ccccc2c1=O)C(N)=S	-63	15	-9	21	22	-2
CCOc1cccc(C2c3c(oc4ccccc4c3=O)C(=O)N2c2ccccn2)c1 (stereo not drawn)	6	17	11	2	-4	-1
Nc1c(C(=O)NCCN2CCOCC2)c2nc3ccccc3nc2n1-c1cccc(F)c1	6	/	52	18	1	-1
Cc1ccc(-n2c(C)n[nH]c2=S)cc1C	97*	14	-7	1	12	-7
O=C(/C=C/N1CCOCC1)c1coc2ccccc12	71*	/	3	1	-3	-1
O=c1/c(=C/c2ccccn2)sc2nc3ccccc3n12	47	/	16	20	44	0
Nc1ccc(N2CCCCCC2)cc1	-19	/	80*[fluorescence artefact?]	-3	65*	7
O=c1c2cc(N3CCOCC3)ccc2[nH]c(=S)n1Cc1ccc(Cl)cc1	5	/	7	0	20	-10
O=C(c1cnn(C(=O)c2cccc(S(=O)(=O)N3CCOCC3)c2)c1)c1cc(Cl)cc(Cl)c1O	-32	29	-5	4	18	/
CCn1cc(/C=C/C(=O)Nc2ccn(Cc3c(F)c(F)cc(F)c3F)n2)cn1	7	8	12	5	54*	-8
Nc1cccc(C2=Nc3cccc4cccc(c34)N2)c1	35	14	-8	5	74*	-3
Cc1ccc(S(=O)(=O)N/N=C/c2cnn(C)c2C)cc1	70*	/	-11	1	4	-8
CC(C)[C@H](NC(=O)Cc1ccccc1)C(=O)OCc1cc(=O)n2c(n1)sc1ccccc12	2	16	-1	8	76*	-3
COc1cc(C(=O)O)c2ccccc2n1	-14	27	-3	16	4	-5
CC(=O)Nc1scc(C)c1-c1nc2ccccc2s1	-8	25	-15	10	-3	/
Cn1cccc1/C=C1\SC(=Nc2ccccc2)NC1=O	-20	15	-2	20	-3	/
CN(CCC#N)C(=O)COC(=O)c1c2c(nc3ccccc13)/C(=C/c1ccco1)CC2	63*	5	-10	6	85*	22
